Here are results for 13 compounds from ChEMBL document CHEMBL1142657, “Imidazolidin-4-one derivatives of primaquine as novel transmission-blocking antimalarials” (J Med Chem, 2005).

The nature of series [1]: Mean number of Plasmodium berghei ANKA […] production in Anopheles stephensi mosquito after treatment with the compound at a dosage 0 umol.1/kg. It is filed as functional, Culicidae. The gist of the method:
(§1)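 BalbC mice were infected ip with 10⁷ P. berghei ANKA-parasitized erythrocytes. After 4 days, gametocytes and exflagellation were confirmed on Giemsa smears, and mice were randomized into groups of six. Each received a single ip dose (10 or 50 µmol/kg; controls given PBS). 2 h later, anesthetized mice were placed on Anopheles stephensi cages. Read-outs: % mosquitoes with oocysts, and mean oocysts per infected mosquito (SE).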

The subject of series [2] is Culicidae. The experiment in a line: Percentage of Plasmodium berghei ANKA infected Anopheles stephensi mosquitos after treatment with the compound at a dosage of 10 umol.1/kg. The format is functional. In a few lines:
as §1

The nature of series [3]: Mean number of Plasmodium berghei ANKA […] production in Anopheles stephensi mosquito after treatment with the compound at a dosage 10 umol.1/kg. The format is functional, Culicidae. In a few lines: as §1
The test system of series [4] is Culicidae. The experiment in a line: Percentage of Plasmodium berghei ANKA infected Anopheles stephensi mosquitos after treatment with the compound at a dosage of 50 umol.1/kg. The format is functional. The gist of the method:
as §1

A short description of series [5]: Mean number of Plasmodium berghei ANKA […] production in Anopheles stephensi mosquito after treatment with the compound at a dosage 50 umol.1/kg. It is filed as functional, Culicidae. In a few lines: as §1
Series [6] in a line: Percent hydrolysis to the corresponding amino acid product 3, in 80% human plasma at 37C after 3 days of treatment with the compound. It is filed as ADME, cell-free. The following applies: 72 h. In a few lines: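 Aliquots were quenched in acetonitrile and centrifuged. Supernatant went to reversed-phase HPLC (pH 4.75 sodium acetate/acetonitrile gradient with triethylamine) for substrate and amino acid product. Reported as % hydrolysis after 3 days.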

The test system of series [7] is Culicidae. The experiment in a line: Percentage of Plasmodium berghei ANKA infected Anopheles stephensi mosquitos after treatment with the compound at a dosage of 0 umol.1/kg. It is filed as functional. In a few lines: as §1
Series [8] can be described thus: Percent hydrolysis to the corresponding amino acid product 3, in pH 7.4 phosphate buffer at 37C after 3 days of treatment with the compound. The format is ADME, Homo sapiens. To be noted: read-out: Hydrolysis. In a few lines:
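Hydrolysis followed in pH 7.4 phosphate saline buffer at 37 °C. Substrate and amino acid product were measured by reversed-phase HPLC (pH 4.75 sodium acetate/acetonitrile gradient with triethylamine). Reported as % conversion after 3 days and as half-life in days.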

As to `COc1cc(NC(C)CCCN2C(=O)[C@H](C(C)C)NC23CCCCCC3)c2ncccc2c1` (stereo partly drawn), the Activity in series [1] was found to be 120; in series [3], 17.7. The compound also showed an Infectedmosquitoes in the series with Culicidae [2] of 65%.
`COc1cc(NC(C)CCCN2C(=O)[C@H](C(C)C)NC23CCCC3)c2ncccc2c1` (stereo partly drawn): the Infectedmosquitoes in the series with Culicidae [4] was 15%; in the series with Culicidae [2], 35%. Besides, the Activity in series [5] amounted to 0.5; in series [1] it was 51; in series [3] it was 4.2. This compound came in with a Hydrolysis in series [6] of 5%.
In the case of `COc1cc(NC(C)CCCN2C(=O)[C@H](Cc3ccccc3)NC23CCCCC3)c2ncccc2c1` (stereo partly drawn), the Infectedmosquitoes in the series with Culicidae [4] was 0%; with Culicidae [2], 83%. In addition, the Activity in series [5] came to 0; in series [1], 83.2; in series [3], 71.
In the case of `COc1cc(NC(C)CCCN2C(=O)CNC23CCCCC3)c2ncccc2c1` (stereo not drawn), the Infectedmosquitoes is 0% in the series with Culicidae [4], 25% with Culicidae [2] and 65% in the series with Culicidae [7]. Also, the figures for the Activity in series [5], in series [1] and in series [3] were 0, 105 and 7.4, respectively.
Regarding `COc1cc(NC(C)CCCN2C(=O)[C@H](C(C)C)NC23CCCCC3)c2ncccc2c1` (stereo partly drawn), the Infectedmosquitoes in the series with Culicidae [4] stood at 25%; in the series with Culicidae [2], 85%. The Activity in series [5] stood at 0.4; in series [1] it was 51; in series [3] it was 61.1. Further, the degraded at 72 h in series [8] is 8%.
Turning to `COc1cc(NC(C)CCCN2C(=O)[C@H](Cc3ccccc3)NC23CCCCCC3)c2ncccc2c1` (stereo partly drawn), the Infectedmosquitoes came to 0% with Culicidae [4] and 90% in the series on Culicidae [2]. In addition, the Activity is recorded as 0 in series [5], 120 in series [1] and 78.9 in series [3]. Further, the degraded at 72 h in series [8] was 10%.
Turning to `COc1cc(NC(C)CCCN2C(=O)[C@H](CC(C)C)NC2(C)C)c2ncccc2c1` (stereo partly drawn), the Infectedmosquitoes was 20% in the series on Culicidae [4] and 30% in the series with Culicidae [2]. For the same compound, the Activity worked out at 1 in series [5], 120 in series [1] and 13.7 in series [3]. In addition, the degraded at 72 h in series [8] worked out at 10%.
Regarding `COc1cc(NC(C)CCCN2C(=O)[C@H](C(C)C)NC2(C)C)c2ncccc2c1` (stereo partly drawn), the results for the Infectedmosquitoes in the series with Culicidae [4] and in the series with Culicidae [2] were 5% and 25%, respectively. Also, the results for the Activity in series [5], in series [1] and in series [3] were 0.9, 105 and 5, respectively.
Regarding `COc1cc(NC(C)CCCN2C(=O)CNC2(C)C)c2ncccc2c1` (stereo not drawn), the Infectedmosquitoes with Culicidae [4] stood at 0%; in the series on Culicidae [2] it was 21%. For the same compound, the values for the Activity in series [5], in series [1] and in series [3] were 0, 105 and 6.1, respectively. This compound also returned a Hydrolysis in series [6] of 16%.
`COc1cc(NC(C)CCCN2C(=O)[C@H](C)NC23CCCCC3)c2ncccc2c1` (stereo partly drawn): the figures for the Infectedmosquitoes in the series with Culicidae [4] and with Culicidae [2] were 0% and 20%, respectively. In addition, the Activity in series [5] is reported as 0; in series [1], 83.2; in series [3], 0.8. This compound displayed a Hydrolysis in series [6] of 9%.
With `COc1cc(NC(C)CCCN2C(=O)[C@H](Cc3ccccc3)NC2(C)C)c2ncccc2c1` (stereo partly drawn), the Infectedmosquitoes is 0% in the series with Culicidae [4] and 76% in the series on Culicidae [2]. The Activity amounted to 0 in series [5], 66.1 in series [1] and 61.2 in series [3]. For the same compound, in series [8], the degraded at 72 h was 6%.
For the compound `COc1cc(NC(C)CCCN2C(=O)[C@H](Cc3ccccc3)NC23CCCC3)c2ncccc2c1` (stereo partly drawn), the Infectedmosquitoes in the series with Culicidae [4] is 0%; in the series with Culicidae [2] it was 65%. Also, the values for the Activity in series [5], in series [1] and in series [3] were 0, 66.1 and 51.6, respectively. The compound further registered a Hydrolysis in series [6] of 3%.
In the case of `COc1cc(NC(C)CCCN)c2ncccc2c1` (stereo not drawn) [PRIMAQUINE], the Infectedmosquitoes with Culicidae [4] stood at 50%; in the series with Culicidae [2] it was 10%; in the series with Culicidae [7] it was 0%. Further, the Activity in series [5] was 0; in series [1], 83.2; in series [3], 2.6.
